In ChEMBL document CHEMBL4732237, “Discovery of 4-alkoxy-2-aryl-6,7-dimethoxyquinolines as a new class of topoisomerase I inhibitors endowed with potent in vitro anticancer activity” (2021):

How the values were obtained:
Format in all cases: functional
Conditions in all cases: read-out: GI
HL-60(TB) = test: Growth inhibition of human HL-60(TB) cells at 10 uM incubated for 48 hrs by sulforhodamine B assay relative to control
In short: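 NCI-60 one-dose screen: same culture, 48 h drug exposure and SRB read-out. Reported as percent growth relative to no-drug control and to time-zero cell number; 0–100 means growth inhibition, below 0 means lethality.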

K562 = test: Growth inhibition of human K562 cells at 10 uM incubated for 48 hrs by sulforhodamine B assay relative to control
In short: (§1)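 NCI-60 single-dose screen. Cells were grown in RPMI 1640 with 5% FBS and 2 mM L-glutamine and plated 24 h before drug addition. Compound was added at one concentration in DMSO-derived medium and incubated for 48 h at 37 °C in 5% CO2. Read-out was SRB protein stain at 515 nm. Result is percent growth versus the no-drug control and the time-zero cell count; values below 0 indicate lethality.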

MOLT-4 = test: Growth inhibition of human MOLT-4 cells at 10 uM incubated for 48 hrs by sulforhodamine B assay relative to control
In short: (§2)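 NCI one-dose screen. Cells grown in RPMI 1640 with 5% FBS and 2 mM L-glutamine, plated and incubated 24 h at 37 °C, 5% CO2. DMSO-dissolved drug added, then 48 h further incubation. Adherent cells fixed with cold TCA, suspension cells fixed after settling. Stained with 0.4% SRB, absorbance read at 515 nm. Reported as percent growth relative to no-drug control and time-zero cell number.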

SR = test: Growth inhibition of human SR cells at 10 uM incubated for 48 hrs by sulforhodamine B assay relative to control; in short: as §2
EKVX = test: Growth inhibition of human EKVX cells at 10 uM incubated for 48 hrs by sulforhodamine B assay relative to control; in short: as §1
HOP-62 = test: Growth inhibition of human HOP-62 cells at 10 uM incubated for 48 hrs by sulforhodamine B assay relative to control; in short: as §1
NCI-H23 = test: Growth inhibition of human NCI-H23 cells at 10 uM incubated for 48 hrs by sulforhodamine B assay relative to control; in short: as §2
NCI-H322M = test: Growth inhibition of human NCI-H322M cells at 10 uM incubated for 48 hrs by sulforhodamine B assay relative to control; in short: as §2
NCI-H460 = test: Growth inhibition of human NCI-H460 cells at 10 uM incubated for 48 hrs by sulforhodamine B assay relative to control; in short: as §2
NCI-H522 = test: Growth inhibition of human NCI-H522 cells at 10 uM incubated for 48 hrs by sulforhodamine B assay relative to control; in short: as §2
COLO 205 = test: Growth inhibition of human COLO 205 cells at 10 uM incubated for 48 hrs by sulforhodamine B assay relative to control; in short: as §1
KM12 = test: Growth inhibition of human KM12 cells at 10 uM incubated for 48 hrs by sulforhodamine B assay relative to control; in short: as §1
SW-620 = test: Growth inhibition of human SW-620 cells at 10 uM incubated for 48 hrs by sulforhodamine B assay relative to control
In short: (§3)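 NCI one-dose screen across a 59-line panel. Cells were grown in RPMI 1640 with 5% FBS and 2 mM L-glutamine, plated and pre-incubated 24 h, then exposed to drug for 48 h at 37 °C, 5% CO2. Adherent cells were fixed with cold TCA (10% final), stained with 0.4% SRB in 1% acetic acid and read at 515 nm. Result is percent growth relative to no-drug control and time-zero cell count.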

SF-268 = test: Growth inhibition of human SF-268 cells at 10 uM incubated for 48 hrs by sulforhodamine B assay relative to control; in short: as §2
SF-539 = test: Growth inhibition of human SF-539 cells at 10 uM incubated for 48 hrs by sulforhodamine B assay relative to control; in short: as §2
SNB-19 = test: Growth inhibition of human SNB-19 cells at 10 uM incubated for 48 hrs by sulforhodamine B assay relative to control; in short: as §2
SNB-75 = test: Growth inhibition of human SNB-75 cells at 10 uM incubated for 48 hrs by sulforhodamine B assay relative to control; in short: as §2
U-251 = test: Growth inhibition of human U-251 cells at 10 uM incubated for 48 hrs by sulforhodamine B assay relative to control; in short: as §3
M14 = test: Growth inhibition of human M14 cells at 10 uM incubated for 48 hrs by sulforhodamine B assay relative to control; in short: as §1
MDA-MB-435 = test: Growth inhibition of human MDA-MB-435 cells at 10 uM incubated for 48 hrs by sulforhodamine B assay relative to control; in short: as §1
SK-MEL-2 = test: Growth inhibition of human SK-MEL-2 cells at 10 uM incubated for 48 hrs by sulforhodamine B assay relative to control; in short: as §2
UACC-257 = test: Growth inhibition of human UACC-257 cells at 10 uM incubated for 48 hrs by sulforhodamine B assay relative to control; in short: as §3
UACC-62 = test: Growth inhibition of human UACC-62 cells at 10 uM incubated for 48 hrs by sulforhodamine B assay relative to control; in short: as §3
IGROV-1 = test: Growth inhibition of human IGROV-1 cells at 10 uM incubated for 48 hrs by sulforhodamine B assay relative to control; in short: as §1
OVCAR-3 = test: Growth inhibition of human OVCAR-3 cells at 10 uM incubated for 48 hrs by sulforhodamine B assay relative to control; in short: as §2
OVCAR-4 = test: Growth inhibition of human OVCAR-4 cells at 10 uM incubated for 48 hrs by sulforhodamine B assay relative to control; in short: as §2
OVCAR-5 = test: Growth inhibition of human OVCAR-5 cells at 10 uM incubated for 48 hrs by sulforhodamine B assay relative to control; in short: as §2
OVCAR-8 = test: Growth inhibition of human OVCAR-8 cells at 10 uM incubated for 48 hrs by sulforhodamine B assay relative to control; in short: as §2
NCI/ADR-RES = test: Growth inhibition of human NCI/ADR-RES cells at 10 uM incubated for 48 hrs by sulforhodamine B assay relative to control; in short: as §2
SK-OV-3 = test: Growth inhibition of human SK-OV-3 cells at 10 uM incubated for 48 hrs by sulforhodamine B assay relative to control; in short: as §2
RXF 393 = test: Growth inhibition of human RXF 393 cells at 10 uM incubated for 48 hrs by sulforhodamine B assay relative to control; in short: as §2
TK-10 = test: Growth inhibition of human TK-10 cells at 10 uM incubated for 48 hrs by sulforhodamine B assay relative to control; in short: as §3
UO-31 = test: Growth inhibition of human UO-31 cells at 10 uM incubated for 48 hrs by sulforhodamine B assay relative to control; in short: as §3
PC-3 = test: Growth inhibition of human PC-3 cells at 10 uM incubated for 48 hrs by sulforhodamine B assay relative to control; in short: as §2
MCF7 = test: Growth inhibition of human MCF7 cells at 10 uM incubated for 48 hrs by sulforhodamine B assay relative to control; in short: as §1
MDA-MB-468 = test: Growth inhibition of human MDA-MB-468 cells at 10 uM incubated for 48 hrs by sulforhodamine B assay relative to control; in short: as §1

Compound | inhibition of growth at 10 µM (HL-60(TB)) | inhibition of growth at 10 µM (K562) | inhibition of growth at 10 µM (MOLT-4) | inhibition of growth at 10 µM (SR) | inhibition of growth at 10 µM (EKVX) | inhibition of growth at 10 µM (HOP-62) | inhibition of growth at 10 µM (NCI-H23) | inhibition of growth at 10 µM (NCI-H322M) | inhibition of growth at 10 µM (NCI-H460) | inhibition of growth at 10 µM (NCI-H522) | inhibition of growth at 10 µM (COLO 205) | inhibition of growth at 10 µM (KM12) | inhibition of growth at 10 µM (SW-620) | inhibition of growth at 10 µM (SF-268) | inhibition of growth at 10 µM (SF-539) | inhibition of growth at 10 µM (SNB-19) | inhibition of growth at 10 µM (SNB-75) | inhibition of growth at 10 µM (U-251) | inhibition of growth at 10 µM (M14) | inhibition of growth at 10 µM (MDA-MB-435) | other results
COc1cc2nc(-c3ccc(Cl)cc3)cc(OCCCN3CCCCC3)c2cc1OC | 62% | 62% | 62% | 62% | 62% | 62% | 62% | 62% | 62% | 62% | 62% | 62% | 62% | 62% | 62% | 62% | 62% | 62% | 62% | 62% | inhibition of growth at 10 µM (SK-MEL-2): 62%; inhibition of growth at 10 µM (UACC-257): 62%; inhibition of growth at 10 µM (UACC-62): 62%; inhibition of growth at 10 µM (IGROV-1): 62%; inhibition of growth at 10 µM (OVCAR-3): 62%; inhibition of growth at 10 µM (OVCAR-4): 62%; inhibition of growth at 10 µM (OVCAR-5): 62%; inhibition of growth at 10 µM (OVCAR-8): 62%; inhibition of growth at 10 µM (NCI/ADR-RES): 62%; inhibition of growth at 10 µM (SK-OV-3): 62%; inhibition of growth at 10 µM (RXF 393): 62%; inhibition of growth at 10 µM (TK-10): 62%; inhibition of growth at 10 µM (UO-31): 62%; inhibition of growth at 10 µM (PC-3): 62%; inhibition of growth at 10 µM (MCF7): 62%; inhibition of growth at 10 µM (MDA-MB-468): 62%
COc1cc2nc(-c3ccc(C(F)(F)F)cc3)cc(OCCN3CCC(O)CC3)c2cc1OC | 13% | 13% | 13% | 13% | 13% | 13% | 13% | 13% | 13% | 13% | 13% | 13% | 13% | 13% | 13% | 13% | 13% | 13% | 13% | 13% | inhibition of growth at 10 µM (SK-MEL-2): 13%; inhibition of growth at 10 µM (UACC-257): 13%; inhibition of growth at 10 µM (UACC-62): 13%; inhibition of growth at 10 µM (IGROV-1): 13%; inhibition of growth at 10 µM (OVCAR-3): 13%; inhibition of growth at 10 µM (OVCAR-4): 13%; inhibition of growth at 10 µM (OVCAR-5): 13%; inhibition of growth at 10 µM (OVCAR-8): 13%; inhibition of growth at 10 µM (NCI/ADR-RES): 13%; inhibition of growth at 10 µM (SK-OV-3): 13%; inhibition of growth at 10 µM (RXF 393): 13%; inhibition of growth at 10 µM (TK-10): 13%; inhibition of growth at 10 µM (UO-31): 13%; inhibition of growth at 10 µM (PC-3): 13%; inhibition of growth at 10 µM (MCF7): 13%; inhibition of growth at 10 µM (MDA-MB-468): 13%
COc1cc2nc(-c3ccc(Cl)cc3)cc(OCCN3CCC(O)CC3)c2cc1OC | 3% | 3% | 3% | 3% | 3% | 3% | 3% | 3% | 3% | 3% | 3% | 3% | 3% | 3% | 3% | 3% | 3% | 3% | 3% | 3% | inhibition of growth at 10 µM (SK-MEL-2): 3%; inhibition of growth at 10 µM (UACC-257): 3%; inhibition of growth at 10 µM (UACC-62): 3%; inhibition of growth at 10 µM (IGROV-1): 3%; inhibition of growth at 10 µM (OVCAR-3): 3%; inhibition of growth at 10 µM (OVCAR-4): 3%; inhibition of growth at 10 µM (OVCAR-5): 3%; inhibition of growth at 10 µM (OVCAR-8): 3%; inhibition of growth at 10 µM (NCI/ADR-RES): 3%; inhibition of growth at 10 µM (SK-OV-3): 3%; inhibition of growth at 10 µM (RXF 393): 3%; inhibition of growth at 10 µM (TK-10): 3%; inhibition of growth at 10 µM (UO-31): 3%; inhibition of growth at 10 µM (PC-3): 3%; inhibition of growth at 10 µM (MCF7): 3%; inhibition of growth at 10 µM (MDA-MB-468): 3%
